Reference: PubChem BioAssay AID720702 (The Scripps Research Institute Molecular Screening Center, 2013)
Screen size: about 370,000 compounds; about 1,200 (0.32%) were called active. For the sample, actives were picked, then their nearest neighbours and some compounds at random. A number with no mark means an inactive call.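 The calls were made as follows: active = inhibition above the mean of all tested compounds plus 3 SD, set per campaign (cut at about 25% in these data); inactive = the rest.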

Target: Tyrosyl-DNA phosphodiesterase 2 (Homo sapiens) (UniProt O95551)
Assay: blockers of TDP2 phosphodiesterase activity – biochemical, epi absorbance, recombinant enzyme, primary screen (AID 720702);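 also: 0% = DMSO with enzyme and 100% = buffer with substrate but no TDP2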
Conditions: recombinant TDP2, T5PNP hydrolysis, p-nitrophenol absorbance 415 nm; at 12.8 µM; hits give high values
Method in brief: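 Read-out basis: percent inhibition. System: recombinant human TDP2. Buffer or medium: Mg2+-containing Tris-HCl buffer, pH 7.5. Repeats: single replicate. Timing: reaction 2 h, 37 °C. Benchmarks: high control without enzyme, low control DMSO plus TDP2. Probe or stimulus: 5 mM T5PNP. Doses: 12.8 µM only. Measured by: epi absorbance of p-nitrophenol freed from T5PNP by hydrolysis.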

Tyrosyl-DNA phosphodiesterase 2 (Homo sapiens), sequence (O95551 whole entry, looked up): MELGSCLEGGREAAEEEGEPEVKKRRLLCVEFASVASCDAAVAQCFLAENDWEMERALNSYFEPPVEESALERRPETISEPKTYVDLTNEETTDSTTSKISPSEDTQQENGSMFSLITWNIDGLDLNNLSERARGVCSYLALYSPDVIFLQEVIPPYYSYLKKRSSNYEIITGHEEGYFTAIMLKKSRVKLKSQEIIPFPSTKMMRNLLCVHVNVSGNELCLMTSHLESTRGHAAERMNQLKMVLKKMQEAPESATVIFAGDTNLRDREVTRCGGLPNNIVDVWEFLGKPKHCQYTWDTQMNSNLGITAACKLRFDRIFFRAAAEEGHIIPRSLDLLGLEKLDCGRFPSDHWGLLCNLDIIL

Row | Compound | inhibition
1 | CCCCCCCCc1c(O)nc(-n2[nH]c(C)c(CCO)c2=O)[nH]c1=O | 41.6% (active)
2 | CC1CN(CCOc2ccccc2[N+](=O)[O-])CC(C)O1 (stereo not drawn) | 14%
3 | C=C(C)C#CC(Cc1ccccc1)N(CC1CC1)/C(N)=N/C(=O)OCc1ccccc1 (stereo not drawn) | 4.08%
4 | Cc1ccc(NC(=O)Cc2nnc(SCC(=O)Nc3nncs3)n2C)cc1 | 9.72%
5 | CCOC(=O)c1c(C)[nH]c2c1-c1ccccc1C(=O)C2=O | 55.1% (active)
6 | CN1c2ccc(C=O)c3c(C=O)ccc(c23)N(C)C1(C)C | 48.6% (active)
7 | COc1ccc(C(=O)OCCN2CCN(C3CN(Cc4cn(Cc5ccccc5F)nn4)S(=O)(=O)C3)CC2)cc1OC (stereo not drawn) | 11.2%
8 | c1coc(CCNc2ncnc3ccc(-c4ccc5c(c4)OCO5)cc23)c1 | 0.8%
9 | C[C@H]1[C@H](NC(=O)c2cccc(N(C)C)c2)CC[C@@]23CCCN2C(=O)CCC[C@@H]13 | -4.75%
10 | NS(=O)(=O)c1ccc(CCNC(=O)c2nc(CS(=O)(=O)c3ccc(Cl)cc3)no2)cc1 | -7.74%
11 | CCN(CC)CCN1C(=O)C2C(C(=O)Nc3ccc(Br)cc3)C3C=CC2(O3)C1C(=O)NC1CCCCC1 (stereo not drawn) | 27.5% (active)
12 | NC(=O)c1ccsc1NC(=O)COC(=O)COc1ccc(C=O)cc1 | 2.52%
13 | COc1ccc(N(CC(=O)Nc2cc(OC)cc(OC)c2)S(=O)(=O)c2c(C)n[nH]c2C)cc1 | 10.8%
14 | CCOc1ccc(Oc2c(Cl)cnn(-c3ccc(C)cc3)c2=O)cc1 | -6.6%
15 | Cc1ccc(OCCCCN2CCCCC2)c(Br)c1 | 5.22%
16 | Oc1ccc(N=Cc2c(O)ccc3ccccc23)cc1 | 29.3% (active)
17 | Cc1cc(C)n2ncc(C(=O)Nc3ccc4c(c3)OCCO4)c2n1 | -3.81%
18 | Cc1ccc(Cl)cc1NC(=O)CN1CCN(S(=O)(=O)N2CCOCC2)CC1 | 27.6% (active)
19 | NS(=O)(=O)c1cc(C(=O)OCC(=O)NNC(=O)c2ccccc2)ccc1Cl | -0.47%
20 | O=C(Nc1cc(F)cc(F)c1)OC1CCC12CCC(c1ccccc1)CC2 (stereo not drawn) | 3%
21 | CCOC(=O)C1CCN(C(=O)C(C)(C)NC(=O)Nc2ccccc2Cl)CC1 | 1.3%

Row | Compound | inhibition
22 | CCN(CC)CCCN=C(N)N | 1.59%
23 | CCOC(=O)c1ccc(Nc2cc3ccccc3c(=O)[nH]2)cc1 | 44.6% (active)
24 | O=C1C(=O)N(Cc2ccc(-c3ccsc3)cc2)c2ccc(OC(F)(F)F)cc21 | 3.8%
25 | Cc1nc2c(C(=O)NCc3cccs3)cnn2c(C)c1Cc1ccc(F)cc1 | 6.37%
26 | CCN1C(=O)c2cccc3c(S(=O)(=O)Nc4ccccc4O)ccc1c23 | -2.02%
27 | O=C(CN1CCN(c2cccc(Cl)c2)CC1)Nc1ccc(S(=O)(=O)N2CCOCC2)cc1 | -4.18%
28 | Cc1cccc(C(=O)OCC(=O)Nc2sccc2C(N)=O)c1C | -12.7%
29 | CCOC(=O)C1=C(C(=O)OCC)C2N(Cc3ccc(C#N)cc3)c3ccccc3[C@@]23C[C@@H](C(=O)OC)N(S(=O)(=O)c2ccc(F)cc2)C3=N1 (stereo partly drawn) | 3.59%
30 | C=C(C)CNC(=O)c1ccc(OC2CCN(C(=O)COC)CC2)cc1 | -0.83%
31 | CCOC(=O)c1ccc(NC2Nc3cc(C)nn3S2)cc1 (stereo not drawn) | 26.6% (active)
32 | Cc1coc2c(O)cc3c(c12)OC1(N2CCCCC2)C(=O)NCCCC31 (stereo not drawn) | 24.4%
33 | COc1ccc([N+](=O)[O-])cc1C1NN=C(c2cccc3ccccc23)S1 (stereo not drawn) | 3.04%
34 | CC(C)(C)N(Cc1ccccc1)C(=O)COC(=O)CCc1c[nH]c2ccccc12 | -14.4%
35 | COCCNC(=O)c1ccc(S(=O)(=O)c2ccc(Cl)cc2)c(NC(C)=O)c1 | 27.5% (active)
36 | COC(=O)c1cc(S(=O)(=O)N2CCN(C(=O)C3CCCO3)CC2)cn1C (stereo not drawn) | -2.33%
37 | O=C(OCc1ccccc1)N1CCC2CC1c1ccc(-c3ccc4c(c3)OCO4)cc12 (stereo not drawn) | -3.35%
38 | O=C1C(Cl)=C(Oc2ccccc2)C(=O)c2ccccc21 | 3.22%
39 | CCCc1c(C)nc2c(Br)cccc2c1Cl | 3.31%
40 | CC[C@@H](CCC(=O)N(c1ccccc1)c1ccccc1)C1CC1 | -0.32%
41 | CSc1ccccc1OCc1cc(C(=O)N(C)CCc2c(C)n[nH]c2C)no1 | 6.82%
42 | Cc1ccccc1NC(=O)C(C)OC(=O)CCC(=O)N(CC(C)C)c1c(N)n(CC(C)C)c(=O)[nH]c1=O (stereo not drawn) | -3.56%

Row | Compound | inhibition
43 | CCC[C@H]1C(=O)CC[C@@]23CCCN2C(=O)CCC[C@@H]13 | 2.8%
44 | CCc1cc(=O)oc2cc(OCC(=O)N3CCCc4ccccc43)ccc12 | 6.19%
45 | COc1ccc(CCNC(=O)COc2ccc3c(c2)OCO3)cc1 | -6.66%
46 | CCCN(CCC)c1c([N+](=O)[O-])c(=O)oc2ccccc12 | 6.98%
47 | CC(=O)Nc1ccc(S(=O)(=O)NC(C)C(=O)OCCOc2ccc(F)cc2)cc1 (stereo not drawn) | 3.48%
48 | C=CCN1C(=O)[C@H](CC(=O)N2CCN(C(=O)OCC)CC2)[C@@]2(C(=O)OCC)CCCC=C12 | 4.51%
49 | COc1ccccc1NC(=O)C1CCCN(c2cc(C)nc3ncnn23)C1 (stereo not drawn) | 2.18%
50 | C=CCc1cc(C)ccc1OCCCn1ccnc1 | -6.81%
51 | Cc1ccc(S(=O)(=O)NNC(=S)NC(C)(C)C)cc1 | 0.38%
52 | COc1cc(NC(=S)NNC(=O)CC(C)C)c(OC)cc1Cl | 8.52%
53 | O=C(OCC(=O)N1CCN(c2ccccc2)CC1)c1ccc([N+](=O)[O-])s1 | 31.9% (active)
54 | O=C1Nc2ccc([N+](=O)[O-])cc2C1=Nc1cccc(CO)c1 | 36.9% (active)
55 | O=C(COC(=O)Cc1c[nH]c2ccccc12)NCCc1ccccc1 | 24.9% (active)
56 | CCOc1ccc(C(CC(=O)O)NC(=O)C23CC4CC(CC(C4)C2)C3)cc1OC (stereo not drawn) | 0.7%
57 | O=S(=O)(c1ccc2c(c1)OCCCO2)N1CCN(S(=O)(=O)c2c(F)cccc2F)CC1 | -13.6%
58 | O=C1OC(Oc2ccc(Br)cc2)(c2ccccc2)c2ccccc21 (stereo not drawn) | -5.92%
59 | Cn1nc(N)c2ncc(C(Cl)(Cl)Cl)nc21 | 33.9% (active)
60 | Cc1ccc(OCCCCc2c(C)n[nH]c2C)cc1 | 25.9% (active)
61 | C=CCn1c(SCc2ccc(Cl)c(Cl)c2)nnc1C(CO)NC(=O)c1ccc(OC)cc1 (stereo not drawn) | -1.56%
62 | Cc1nc(CNc2ncnc3ccc(-c4ccc5c(c4)OCO5)cc23)cs1 | 0.28%
63 | COc1ccc(N2CCN(CCNS(=O)(=O)c3ccc(Cl)s3)CC2)cc1 | -1.58%

Row | Compound | inhibition
64 | COc1ccc(S(=O)(=O)/N=C2\C=C(NS(=O)(=O)c3ccccc3)C(=O)c3ccccc32)cc1 | 36.1% (active)
65 | CSc1nnc(-c2ccncc2)n1CCCN1CCCC1=O | 3.44%
66 | C[C@@H]1CN([C@@H](C)CO)C(=O)c2cccc(NC(=O)Nc3cccc4ccccc34)c2O[C@H]1CN(C)S(=O)(=O)c1ccccc1F | -6.81%
67 | O=C(OCC(=O)N1CCOCC1)c1ccc(N2CCOCC2)c([N+](=O)[O-])c1 | -4.23%
68 | Nc1nc2n(n1)C(c1ccco1)CC(c1ccc(Cl)c(Cl)c1)N2 (stereo not drawn) | -12.1%
69 | COc1ccc(Cl)cc1NC(=O)CN1CCN(C(=O)N2CCOCC2)CC1 | 5.78%
70 | Cc1nn2cc(-c3ccc(Cl)cc3)cnc2c1Br | 4.6%
71 | CCOC(=O)c1c(C)n(C)c2ccc(OC)c(NS(=O)(=O)CC)c12 | -7.66%
72 | Cc1ccc(C(=O)Nc2c(-c3ccccc3)[nH][nH]c2=O)cc1 | 44.4% (active)
73 | Cc1cc(OCC(=O)Nc2nccs2)c2c(C)c(C)c(=O)oc2c1 | 0.03%
74 | CC(=O)N(C1=C(Cl)C(=O)c2ccccc2C1=O)c1ccc(C(=O)O)cc1 | 42.4% (active)
75 | COc1ccc(CCC(C)N2CCc3ccccc3C2)cc1 (stereo not drawn) | -2.33%
76 | CCOC(=O)c1ccc(NC(=O)c2c(N)n(C)c(=O)[nH]c2=O)cc1 | 3.07%
77 | O=C1CC(c2ccc3c(c2)OCO3)N=C2N(CC3CC3)C/C(=C/c3ccccc3)N12 (stereo not drawn) | 7.53%
78 | COc1ccc(NC2=CC(=S)NC(C)(C)C2)cc1 | -0.55%
79 | CCOC(=O)c1nc(N)sc1C(=O)OCC | -14.1%
80 | CN(C)C(=O)N1CCN(C(=O)[C@@H](Cc2ccccc2)NC(=O)[C@H]2O[C@@H](n3ccc(N)nc3=O)[C@H](O)[C@@H]2O)CC1 | 8.58%
81 | Cc1cc(S(=O)(=O)NC2CCCCC2)ccc1OCC(=O)NCc1cccnc1 | -6.47%
82 | CCN(CC)CCCNC(=O)CCn1nc(-c2ccc(Cl)cc2)ccc1=O | -8.35%
83 | Nc1nc(O)c(CC(=O)O)s1 | 27.2% (active)
